UHRF1 binding – UHRF1 methyl-DNA binding inhibition; UHRF1 binding to methylated oligo, TR-FRET; Q96T88; inhibition, % at 4.4 µM; 370,000 compounds, 0.75% hits; in the data active = inhibition above about 21%;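 note: UHRF1 SRA domain binding a hemimethylated CpG hairpin DNA probe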
LEDGF integ inh – blocks HIV-1 LEDGF/p75-dependent DNA integration. 370,000 compounds, 0.64% hits. TR-FRET IN-LEDGF/p75 DNA integration, Eu/Cy5. inhibition, % at 3.7 µM;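 active = inhibition above the screen-wide mean plus 3 SD, cut at about 13% in these data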;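 note: signal is the Cy5 over europium emission ratio at 671 and 618 nm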
TDP2 inh – TDP2 (human) inhibition, absorbance primary screen; O95551; recombinant TDP2, T5PNP hydrolysis, p-nitrophenol absorbance 415 nm; inhibition, % at 12.8 µM; 370,000 compounds, 0.34% hits; AID 720702;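 active = inhibition above the mean of all tested compounds plus 3 SD, set per campaign, cut at about 25% in these data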
Target sequence (O95551 whole entry, looked up): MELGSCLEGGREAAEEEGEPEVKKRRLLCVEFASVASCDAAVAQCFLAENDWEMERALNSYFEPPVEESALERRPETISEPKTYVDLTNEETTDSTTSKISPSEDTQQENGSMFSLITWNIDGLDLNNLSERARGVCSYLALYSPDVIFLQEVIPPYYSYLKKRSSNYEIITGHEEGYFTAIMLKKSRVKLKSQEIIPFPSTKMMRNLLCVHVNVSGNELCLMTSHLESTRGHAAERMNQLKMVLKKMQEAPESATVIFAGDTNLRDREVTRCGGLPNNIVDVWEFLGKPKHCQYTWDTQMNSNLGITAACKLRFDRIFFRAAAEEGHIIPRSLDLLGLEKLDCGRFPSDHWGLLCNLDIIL
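Test system: human TDP2 enzyme; Input: 120 nM TDP2 per well; Buffer or medium: Mg2+-containing Tris-HCl buffer, pH 7.5; Reagent: 5 mM T5PNP; Dosing: 12.8 µM single point, 1% DMSO; Incubation: reaction 2 h, 37 °C; Detection: p-Nitrophenol epi absorbance; Read-out: % inhibition relative to enzyme-containing and enzyme-free wells; Replicates: single well per compound.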
MBD2 DNA inh – MBD2-methylated oligo binding inhibition; AID 686964; 370,000 compounds, 0.31% hits; TR-FRET, MBD2 binding to methylated oligonucleotide; Q9UBB5; inhibition, % at 4.4 µM; in the data active = inhibition above about 13%
PRMT1 FP inh – inhibitors of human PRMT1. 370,000 compounds, 1.3% hits. inhibition, % at 2.79 µM. recombinant PRMT1, activity-based probe fluorescence polarization. Q99873;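 active = inhibition above about 21% made by adding two undisclosed values, limit read from the data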
SIAE primary – human SIAE inhibition, primary screen; Q9HAT2; inhibition, % at 9.66 µM; SIAE FP-Rh probe binding, fluorescence polarization; 370,000 compounds, 0.69% hits;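 active = inhibition above a cutoff: mean of compounds within the control limits plus 3 SD of those, cut at about 17% in these data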
IN multimer up – activates HIV-1 integrase multimerization in LEDGF counter-screen; shares compounds with LEDGF integ inh; TR-FRET HIV-1 integrase multimerization, biochemical; activation, % at 7.7 µM; 2,000 compounds, 17% hits; AID 1053131; in the data active = activation above about 8.9%
TRFRET interf – counter-screen for LEDGF/p75 integration inhibitors: TR-FRET optical interference | 2,000 tested, under 10 active | AID 1053135 | TR-FRET optical interference counterscreen, HIV-1 IN multimerization | shares compounds with LEDGF integ inh | inhibition, % at 7.7 µM;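 active = inhibition above the mean over all tested compounds plus 3 SD, which no compound reached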
LEDGF integ conf – confirmation of HIV-1 LEDGF/p75-dependent integration inhibitors | 2,000 compounds, 36% hits | TR-FRET LEDGF/p75-dependent HIV-1 integration, biochemical | inhibition, % at 3.7 µM | AID 1053136 | shares compounds with LEDGF integ inh; in the data active = inhibition above about 14%
Hits are given with their value; i = inactive; nt = not tested or not shown. A selection: hits, their analogues and other compounds. The true share with any hit is near 3.3%.

SMILES	UHRF1 binding	LEDGF integ inh	TDP2 inh	MBD2 DNA inh	PRMT1 FP inh	SIAE primary	IN multimer up	TRFRET interf	LEDGF integ conf
CC1CN(C)C(C)C/C1=N/Oc1ccccc1[N+](=O)[O-] (stereo not drawn)	i	26	i	i	i	i	i	i	i
O=C(O)c1cc(N/N=C/c2c(O)ccc3ccccc23)ccc1Cl	i	i	i	i	i	i	nt	nt	nt
COC(=O)c1cc2c(c3c4cc(F)ccc4n(S(=O)(=O)c4ccc(C)cc4)c13)C(=O)N(Cc1ccc(C(F)(F)F)cc1)C2	i	i	i	i	i	i	nt	nt	nt
CO[C@@H]1[C@H](O)CC[C@]2(O)CN(c3ccc(F)cc3)[C@](C)([C@H](O)CC=C(C)C)[C@@H]12	i	i	i	i	i	i	nt	nt	nt
c1coc(-c2ccnc3nc(-n4cccc4)nn23)c1	i	17	i	i	i	i	i	i	i
Cc1ccc(/C=C2\SC(=S)N(NS(=O)(=O)c3ccc(C)cc3)C2=O)cc1	i	i	i	i	i	i	nt	nt	nt
Cc1ccnc(NC(=S)NC(=O)/C=C/c2ccco2)c1	i	16	i	i	23	i	i	i	i
CCc1ccc(O)c(-c2cc(C(=O)Nc3cccnc3)[nH]n2)c1	i	15.3	i	i	i	i	i	i	i
Cc1oc2c(c(C)cc3oc(=O)c(CC(=O)NCCCO)c(C)c32)c1C	i	i	i	i	i	i	nt	nt	nt
O=C(Nc1ccc2c(c1)Cc1ccccc1-2)NC1CCCCN(Cc2ccc(Cl)cc2)C1=O (stereo not drawn)	i	i	i	i	i	i	nt	nt	nt
COc1cccc(CNC(=O)C2CCN(c3nc(OC)nc(OC)n3)CC2)c1	i	i	i	i	i	i	nt	nt	nt
N#Cc1nc(COc2ccccc2Cl)oc1N1CCCC1	i	19	i	i	i	i	i	i	i
CC(C)[C@H](NS(=O)(=O)c1ccc2c(c1)OCCO2)C(=O)OCC(=O)Nc1cccc(Cl)c1Cl	i	18	i	i	i	i	i	i	i
Cc1ccc(S(=O)(=O)NC2=NCN(CCN3CCOCC3)CN2)cc1	i	22	i	i	i	i	i	i	i
Cc1ccc(NC(=O)C(=O)NCC2CCCO2)cc1 (stereo not drawn)	i	i	i	i	i	i	nt	nt	nt
O=C(NCc1ccco1)c1c2c(nc3ccccc13)CCC2	i	28	i	i	i	i	i	i	24
CC(NS(=O)(=O)c1ccc(Cl)cc1)C(=O)NCc1ccco1 (stereo not drawn)	25	18	i	i	i	i	i	i	i
COc1cc(CNC(=O)c2cnccn2)cc(OC)c1	i	i	i	i	i	i	nt	nt	nt
O=C(Nc1ccc2c(c1)OCCO2)c1cccs1	i	i	i	i	i	i	nt	nt	nt
Cc1ccccc1OCC(=O)OCC(=O)Nc1cc(C(F)(F)F)ccc1N1CCOCC1	i	16.9	i	i	i	i	i	i	i
Cc1ccc(NC(=O)Cc2ccc(OC(F)F)cc2)c(S(=O)(=O)N2CCOCC2)c1	i	i	i	i	i	i	nt	nt	nt
CC(C)(C)C(=O)c1cn(CC(=O)O)c2ccccc12	i	i	i	i	i	i	nt	nt	nt
O=C(COCc1ccccc1)NC1CCCCN(Cc2cccc(Cl)c2)C1=O (stereo not drawn)	i	i	i	i	i	i	nt	nt	nt
CCOC(=O)c1sc2ccc(S(=O)(=O)N3CCOCC3)cc2c1N	i	i	i	i	i	i	nt	nt	nt
C[C@H](O)[C@@H]1CN2CCc3c([nH]c4cccc(-c5ccccc5)c34)[C@@H]2C[C@@H]1N(C)C(=O)C1CCCCC1	i	i	i	i	i	i	nt	nt	nt
CCN1C[C@@H]2[C@@H]3C(=O)N(C)C(=O)[C@@H]3[C@](CC)(C(=O)OC)N2C1=NCc1ccccc1	21	65	i	i	i	i	i	i	i
Cc1c(C)c2c(C)nn(-c3ccccc3)c2[nH]c1=O	i	i	i	i	i	i	nt	nt	nt
CCOc1ccc(/C=c2\sc3nc(-c4ccco4)nn3c2=O)cc1OCC	39	16	i	i	i	i	i	i	i

Source: PubChem (The Scripps Research Institute Molecular Screening Center)
